From ChEMBL document CHEMBL4028872, “Structure-Activity Relationship, Pharmacological Characterization, and Molecular Modeling of Noncompetitive Inhibitors of the Betaine/γ-Aminobutyric Acid Transporter 1 (BGT1)” (J Med Chem, 2017)

Columns and labels:
Format in all cases: cell-based
[1] = molecular target: T1, Sodium- and chloride-dependent GABA transporter 2 (Homo sapiens, UniProt Q9NSD5); test: Inhibition of human GAT2 expresses in tsA201 cells assessed as reduction in [3H]GABA uptake after 3 mins by scintillation counting method
T1 sequence (Q9NSD5 whole entry): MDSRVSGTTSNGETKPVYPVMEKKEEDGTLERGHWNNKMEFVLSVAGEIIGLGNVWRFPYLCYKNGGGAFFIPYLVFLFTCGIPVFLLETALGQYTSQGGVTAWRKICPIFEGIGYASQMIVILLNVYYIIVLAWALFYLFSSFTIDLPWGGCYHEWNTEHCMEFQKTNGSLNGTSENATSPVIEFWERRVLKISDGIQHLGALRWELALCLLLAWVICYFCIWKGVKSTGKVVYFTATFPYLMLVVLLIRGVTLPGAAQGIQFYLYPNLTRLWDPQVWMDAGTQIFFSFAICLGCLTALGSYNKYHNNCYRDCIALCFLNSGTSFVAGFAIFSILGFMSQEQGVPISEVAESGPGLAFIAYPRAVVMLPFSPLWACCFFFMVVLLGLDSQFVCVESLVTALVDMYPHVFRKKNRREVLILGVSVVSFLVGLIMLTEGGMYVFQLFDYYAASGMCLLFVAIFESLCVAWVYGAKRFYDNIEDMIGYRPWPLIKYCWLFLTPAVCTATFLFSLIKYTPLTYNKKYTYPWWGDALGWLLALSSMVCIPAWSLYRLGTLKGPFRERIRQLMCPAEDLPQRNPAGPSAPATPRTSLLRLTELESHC
Summary of the method: (§1)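 Wild-type human GAT transiently expressed in tsA201 cells via pcDNA5/FRT and PolyFect. Uptake of 30 nM [3H]GABA was run for 3 min at 37 °C in HBSS/20 mM HEPES with 1 mM CaCl2 and 1 mM MgCl2, pH 7.4, across a range of test concentrations. Ice-cold washes were followed by scintillation counting. IC50 was obtained by sigmoidal variable-slope fitting, reported as mean pIC50 ± S.E.M.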

[2] = molecular target: Sodium- and chloride-dependent GABA transporter 1 (Homo sapiens, UniProt P30531)
[3] = molecular target: T2, Sodium- and chloride-dependent GABA transporter 3 (Homo sapiens, UniProt P48066); test: Inhibition of human GAT3 expresses in tsA201 cells assessed as reduction in [3H]GABA uptake after 3 mins by scintillation counting method; summary of the method: as §1
T2 sequence (P48066 whole entry): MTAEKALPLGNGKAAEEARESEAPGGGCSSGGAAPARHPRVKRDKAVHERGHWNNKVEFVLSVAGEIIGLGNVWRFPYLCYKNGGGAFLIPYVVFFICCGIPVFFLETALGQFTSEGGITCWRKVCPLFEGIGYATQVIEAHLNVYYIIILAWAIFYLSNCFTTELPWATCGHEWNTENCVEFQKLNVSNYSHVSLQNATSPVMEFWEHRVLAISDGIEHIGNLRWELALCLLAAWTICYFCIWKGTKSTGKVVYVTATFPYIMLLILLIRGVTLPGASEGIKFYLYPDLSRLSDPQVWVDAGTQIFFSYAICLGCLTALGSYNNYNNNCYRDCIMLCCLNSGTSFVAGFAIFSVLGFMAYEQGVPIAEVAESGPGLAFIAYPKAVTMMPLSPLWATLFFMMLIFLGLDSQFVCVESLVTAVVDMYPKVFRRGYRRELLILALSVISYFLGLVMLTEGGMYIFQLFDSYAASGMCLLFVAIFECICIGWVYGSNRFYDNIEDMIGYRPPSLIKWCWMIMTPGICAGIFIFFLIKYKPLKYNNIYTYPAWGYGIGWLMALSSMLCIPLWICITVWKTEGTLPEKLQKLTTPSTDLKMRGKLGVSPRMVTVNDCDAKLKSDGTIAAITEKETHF

[4] = molecular target: T3, Sodium- and chloride-dependent betaine transporter (Homo sapiens, UniProt P48065); test: Inhibition of human BGT1 expresses in tsA201 cells assessed as reduction in [3H]GABA uptake after 3 mins by scintillation counting method
T3 sequence (P48065 whole entry): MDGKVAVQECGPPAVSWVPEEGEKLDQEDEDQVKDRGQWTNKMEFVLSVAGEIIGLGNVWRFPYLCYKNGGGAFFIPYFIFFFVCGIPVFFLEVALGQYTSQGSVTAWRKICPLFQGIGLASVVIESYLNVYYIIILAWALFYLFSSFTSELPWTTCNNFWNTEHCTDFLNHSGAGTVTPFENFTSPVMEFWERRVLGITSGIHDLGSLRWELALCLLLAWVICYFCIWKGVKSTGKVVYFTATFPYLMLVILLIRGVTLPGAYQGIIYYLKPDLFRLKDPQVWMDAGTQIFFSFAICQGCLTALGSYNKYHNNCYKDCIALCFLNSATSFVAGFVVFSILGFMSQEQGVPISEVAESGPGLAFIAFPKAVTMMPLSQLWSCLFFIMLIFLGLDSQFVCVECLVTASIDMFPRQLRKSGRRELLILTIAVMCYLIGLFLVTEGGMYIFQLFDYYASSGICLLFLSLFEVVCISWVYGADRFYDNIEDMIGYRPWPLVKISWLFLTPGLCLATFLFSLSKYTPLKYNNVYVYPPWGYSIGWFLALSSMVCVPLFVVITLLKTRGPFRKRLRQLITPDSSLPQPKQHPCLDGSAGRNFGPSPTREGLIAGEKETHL
Summary of the method: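 tsA201 cells transiently transfected with wild-type or mutant human BGT1 (PolyFect) were plated about 24 h before assay. Three ice-cold washes followed, then scintillation counting.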

Chain of Sodium- and chloride-dependent GABA transporter 1 (P30531 whole entry): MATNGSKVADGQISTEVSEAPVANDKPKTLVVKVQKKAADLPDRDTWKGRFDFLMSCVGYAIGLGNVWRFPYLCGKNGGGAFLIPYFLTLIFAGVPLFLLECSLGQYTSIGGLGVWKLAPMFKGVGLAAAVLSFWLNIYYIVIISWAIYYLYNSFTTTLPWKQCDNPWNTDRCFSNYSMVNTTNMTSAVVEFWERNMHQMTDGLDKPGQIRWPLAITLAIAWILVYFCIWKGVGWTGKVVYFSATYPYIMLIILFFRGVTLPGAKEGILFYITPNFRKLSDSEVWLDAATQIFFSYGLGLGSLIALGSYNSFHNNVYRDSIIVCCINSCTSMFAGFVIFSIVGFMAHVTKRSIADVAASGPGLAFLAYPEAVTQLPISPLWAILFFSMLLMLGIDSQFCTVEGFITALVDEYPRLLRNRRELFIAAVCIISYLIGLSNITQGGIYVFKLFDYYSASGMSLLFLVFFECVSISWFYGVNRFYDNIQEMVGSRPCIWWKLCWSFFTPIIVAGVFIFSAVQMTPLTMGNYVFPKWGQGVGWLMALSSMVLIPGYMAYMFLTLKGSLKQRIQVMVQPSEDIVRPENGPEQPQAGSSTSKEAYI

Row | Structure (SMILES) | IC50 ([1]; read-out: IC50) | IC50 ([2]; read-out: IC50) | IC50 ([3]; read-out: IC50) | IC50 ([4]; read-out: IC50) | IC50 [1] | IC50 [2] | IC50 [3] | IC50 [4]
1 | O=C(NC1CCN(C/C=C/c2ccccc2)CC1)c1ccc(Cl)cc1Cl | > 100 µM | > 100 µM | > 100 µM | > 100 µM | – | – | – | –
2 | N#Cc1ccc(CN2CCC(NC(=O)c3ccc(Cl)cc3Cl)CC2)cc1 | > 50 µM | > 50 µM | > 50 µM | > 50 µM | – | – | – | –
3 | O=C(NC1CCN(Cc2ccccc2)CC1)c1cccc(C(F)(F)F)c1 | > 500 µM | > 500 µM | > 500 µM | 170 µM | – | – | – | –
4 | CC(C)C(=O)NC1CCN(Cc2ccccc2)CC1 | > 1000 µM | > 1000 µM | > 1000 µM | > 1000 µM | – | – | – | –
5 | O=C(NC1CCN(Cc2ccccc2[N+](=O)[O-])CC1)c1ccc(Cl)cc1Cl | > 100 µM | > 100 µM | > 100 µM | > 100 µM | – | – | – | –
6 | N#Cc1ccccc1CN1CCC(NC(=O)c2ccc(Cl)cc2Cl)CC1 | > 50 µM | > 50 µM | > 50 µM | > 50 µM | – | – | – | –
7 | O=C(NC1CCN(Cc2ccccc2)CC1)c1ccc2ccccc2c1 | – | – | – | – | 23 µM | > 100 µM | > 100 µM | 15 µM
8 | N#CCCCN1CCC(NC(=O)c2ccc(Cl)cc2Cl)CC1 | > 1000 µM | > 1000 µM | > 1000 µM | > 1000 µM | – | – | – | –
9 | O=C(NC1CCNCC1)c1ccc(Cl)cc1Cl | > 1000 µM | > 1000 µM | > 1000 µM | > 1000 µM | – | – | – | –
10 | CCOP(=O)(CCCN1CCC(NC(=O)c2ccc(Cl)cc2Cl)CC1)OCC | > 1000 µM | > 1000 µM | > 1000 µM | > 1000 µM | – | – | – | –
11 | CCCN1CCC(NC(=O)c2ccc(Cl)cc2Cl)CC1 | > 1000 µM | > 1000 µM | > 1000 µM | > 1000 µM | – | – | – | –
12 | O=C(NC1CCN(Cc2ccccc2)CC1)c1ccc2c(c1)OCO2 | – | – | – | – | 63 µM | > 100 µM | > 100 µM | 42 µM
13 | O=C(NC1CCN(Cc2ccccc2)CC1)c1ccccc1 | > 1000 µM | > 1000 µM | > 1000 µM | 290 µM | – | – | – | –
14 | CCOc1ccccc1C(=O)NC1CCN(Cc2ccccc2)CC1 | > 500 µM | > 500 µM | > 500 µM | 180 µM | – | – | – | –
15 | O=C(NC1CCN(Cc2ccccc2)CC1)c1ccc(F)cc1 | > 300 µM | > 300 µM | > 300 µM | 100 µM | – | – | – | –
16 | O=C(NC1CCN(Cc2ccncc2)CC1)c1ccc(Cl)cc1Cl | > 1000 µM | > 1000 µM | > 1000 µM | > 1000 µM | – | – | – | –
17 | CN1CCC(NC(=O)c2ccc(Cl)cc2Cl)CC1 | > 1000 µM | > 1000 µM | > 1000 µM | > 1000 µM | – | – | – | –
18 | COC(=O)c1ccc(CN2CCC(NC(=O)c3ccc(Cl)cc3Cl)CC2)cc1 | > 100 µM | > 100 µM | > 100 µM | > 100 µM | – | – | – | –
19 | CC(C)(C)OC(=O)CN1CCC(NC(=O)c2ccc(Cl)cc2Cl)CC1 | > 1000 µM | > 1000 µM | > 1000 µM | > 1000 µM | – | – | – | –
20 | CCN1CCC(NC(=O)c2ccc(Cl)cc2Cl)CC1 | > 1000 µM | > 1000 µM | > 1000 µM | > 1000 µM | – | – | – | –
21 | O=C(NC1CCN(Cc2ccc(I)cc2)CC1)c1ccc(Cl)cc1Cl | > 100 µM | > 100 µM | > 100 µM | > 100 µM | – | – | – | –
22 | O=C(CN1CCC(NC(=O)c2ccc(Cl)cc2Cl)CC1)c1ccccc1 | > 100 µM | > 100 µM | > 100 µM | > 100 µM | – | – | – | –
23 | C#CCN1CCC(NC(=O)c2ccc(Cl)cc2Cl)CC1 | > 1000 µM | > 1000 µM | > 1000 µM | > 1000 µM | – | – | – | –
24 | O=C(O)CN1CCC(NC(=O)c2ccc(Cl)cc2Cl)CC1 | > 1000 µM | > 1000 µM | > 1000 µM | > 1000 µM | – | – | – | –
25 | O=C(NC1CCN(Cc2cccnc2)CC1)c1ccc(Cl)cc1Cl | > 1000 µM | > 1000 µM | > 1000 µM | > 1000 µM | – | – | – | –
26 | O=C(NC1CCN(Cc2ccccn2)CC1)c1ccc(Cl)cc1Cl | > 1000 µM | > 1000 µM | > 1000 µM | > 1000 µM | – | – | – | –
27 | O=C(NC1CCN(Cc2ccc([N+](=O)[O-])cc2)CC1)c1ccc(Cl)cc1Cl | > 100 µM | > 100 µM | > 100 µM | > 100 µM | – | – | – | –
28 | COc1cccc(C(=O)NC2CCN(Cc3ccccc3)CC2)c1OC | > 500 µM | > 500 µM | > 500 µM | 91 µM | – | – | – | –
29 | O=C(NC1CCN(Cc2ccc3ccccc3n2)CC1)c1ccc(Cl)cc1Cl | > 50 µM | > 50 µM | > 50 µM | > 50 µM | – | – | – | –
30 | O=C(NC1CCN(Cc2ccc3ccccc3c2)CC1)c1ccc(Cl)cc1Cl | > 50 µM | > 50 µM | > 50 µM | > 50 µM | – | – | – | –
